Measurements from different studies.
Compare with care: the assays were run in different laboratories. pIC50: −log10 of the molar value. ≈ marks a conversion by molar mass, not a printed value.

Compound	target or system	test	system	setting	endpoint	result
O=C(Cc1ccc2ccccc2c1)N[C@@H](Cc1ccccc1)C(=O)N[C@@H](Cc1ccccc1)C(=O)N[C@H](Cc1ccc(OP(=O)(O)O)cc1)C(=O)O	HeLa	cell growth or viability, MTT	–	48 h	pIC50	3.37
Nc1ncnc2c([C@@H]3N[C@H](CO)[C@@H](O)[C@H]3O)c[nH]c12	Japanese encephalitis virus	viral replication, inhibitor	Vero 76	0.1 µM	inhibition	0%
CCCCCC/C=C\CCCCCCCCCC(=O)NP(=O)(O)O	Enterococcus faecalis	microbial growth	ATCC33186	–	MIC	200 µg/mL (≈ 553 µM)
COc1ccc(NC(=O)/C=C/c2ccc3c(c2)C=CC(C)(C)O3)cc1	rat Primary cortical neuron	cell growth or viability, MTT	–	1 µM, 12 h	viability	87%
CCCCCCCCCCCCCCCC(=O)NP(=O)(O)O	Enterococcus faecalis	microbial growth	ATCC33186	–	MIC	200 µg/mL (≈ 596 µM)
COc1cc2c(cc1O)CCN[C@]21CS[C@@H]2c3c(OC(C)=O)c(C)c4c(c3[C@H](COC1=O)N1[C@@H]2[C@H]2c3c(cc(C)c(OC)c3O)C[C@@H]([C@@H]1C#N)N2C)OCO4	Human coronavirus 229E	viral replication	Calu-3	–	pIC50	6.60
C=CCCCCCCCCC(=O)C(F)(F)P(=O)(O)O	Enterococcus faecalis	microbial growth	ATCC33186	–	MIC	> 200 µg/mL
Cc1cccc(CSc2nccc(OCCOc3cc(=O)oc4ccccc34)n2)c1	Human coronavirus 229E	cytopathic effect	A549	12.5 µM	inhibition	38.1%
CC[C@@]1(O)C[C@H](O[C@H]2C[C@H](N(C)C)[C@H](O[C@H]3C[C@H](O)[C@H](O[C@H]4CCC(=O)[C@H](C)O4)[C@H](C)O3)[C@H](C)O2)c2c(cc3c(c2O)C(=O)c2c(O)cccc2C3=O)[C@H]1C(=O)OC	Human coronavirus 229E	viral replication	Calu-3	–	pIC50	5.63
CCCCCCCC/C=C\CCCCCCCCNC(=O)CP(=O)(O)O	Enterococcus faecalis	microbial growth	ATCC33186	–	MIC	50 µg/mL (≈ 128 µM)
CCOC(=O)C1=C[C@@H](OC(CC)CC)[C@H](NC(C)=O)[C@@H](N)C1	Human coronavirus 229E	viral replication	A549	–	pIC50	5.12
CC1(C)C=Cc2cc(C(CC(=O)Nc3ccccc3)Nc3ccccc3)ccc2O1 (stereo not drawn)	rat Primary cortical neuron	cell growth or viability, MTT	–	1 µM, 12 h	viability	> 80%
COC1=C2C[C@@H](C)C[C@H](OC)[C@H](O)[C@@H](C)/C=C(\C)[C@H](OC(N)=O)[C@@H](OC)/C=C\C=C(/C)C(=O)NC(=CC1=O)C2=O	Human coronavirus 229E	viral replication	Calu-3	–	pIC50	5.06
O=c1cc(OCCCOc2ccnc(SCc3ccc(F)cc3)n2)c2cc(F)ccc2o1	Human coronavirus 229E	cytopathic effect	A549	6.25 µM	inhibition	34.9%
CC(C)[C@H](NC(=O)[C@H](CCCNC(=N)N)NC(=O)N[C@@H](Cc1ccccc1)C(=O)O)C(=O)N[C@H](C=O)CCCNC(=N)N	Human coronavirus 229E	viral replication	Huh7.5	–	pIC50	5.80
CCCC(=O)CP(=O)(O)O	Enterococcus faecalis	microbial growth	ATCC33186	–	MIC	> 200 µg/mL
CC(C)C[C@H](NC(=O)[C@@H](NC(=O)N[C@@H](Cc1ccccc1)C(=O)O)[C@@H]1CCN=C(N)N1)C(=O)N[C@H](C=O)Cc1ccccc1	Human coronavirus 229E	viral replication	Huh7.5	–	pIC50	4.62
COc1ccccc1NC(=O)/C=C/c1ccc2c(c1)C=CC(C)(C)O2	rat Primary cortical neuron	cell growth or viability, MTT	–	1 µM, 12 h	viability	83%
